From ChEMBL document CHEMBL4014345, “Development of Selective Clk1 and -4 Inhibitors for Cellular Depletion of Cancer-Relevant Proteins” (J Med Chem, 2017)
Active and inactive are the calls of the source. No cut-off for these calls is given here.

Tests used:
[1] = target: T1, Dual specificity protein kinase CLK1 (Homo sapiens, UniProt P49759); experiment: Inhibition of recombinant human GST-tagged Clk1 expressed in Escherichia coli using RS repeat substrate peptide after 15 mins in presence of [gamma-32]-ATP
Target sequence in this assay (P49759 whole entry): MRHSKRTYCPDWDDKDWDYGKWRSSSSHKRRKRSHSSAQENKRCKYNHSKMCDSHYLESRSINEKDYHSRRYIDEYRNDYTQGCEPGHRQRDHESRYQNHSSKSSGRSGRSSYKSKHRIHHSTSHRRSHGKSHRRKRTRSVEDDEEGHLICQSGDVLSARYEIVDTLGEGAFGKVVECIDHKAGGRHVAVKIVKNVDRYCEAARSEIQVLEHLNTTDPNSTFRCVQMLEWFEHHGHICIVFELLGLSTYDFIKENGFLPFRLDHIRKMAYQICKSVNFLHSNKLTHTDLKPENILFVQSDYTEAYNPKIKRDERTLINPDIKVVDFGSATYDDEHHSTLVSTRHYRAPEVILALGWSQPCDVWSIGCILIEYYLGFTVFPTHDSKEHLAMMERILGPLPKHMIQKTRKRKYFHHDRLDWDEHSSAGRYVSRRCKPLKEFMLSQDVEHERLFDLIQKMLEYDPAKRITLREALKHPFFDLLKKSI

[2] = target: T2, Dual specificity tyrosine-phosphorylation-regulated kinase 1B (Homo sapiens, UniProt Q9Y463); experiment: Inhibition of full length recombinant GST-tagged human DYRK1B expressed in baculovirus using KKISGRLSPIMTEQ-NH2 as substrate after 15 mins
Target sequence in this assay (Q9Y463 whole entry): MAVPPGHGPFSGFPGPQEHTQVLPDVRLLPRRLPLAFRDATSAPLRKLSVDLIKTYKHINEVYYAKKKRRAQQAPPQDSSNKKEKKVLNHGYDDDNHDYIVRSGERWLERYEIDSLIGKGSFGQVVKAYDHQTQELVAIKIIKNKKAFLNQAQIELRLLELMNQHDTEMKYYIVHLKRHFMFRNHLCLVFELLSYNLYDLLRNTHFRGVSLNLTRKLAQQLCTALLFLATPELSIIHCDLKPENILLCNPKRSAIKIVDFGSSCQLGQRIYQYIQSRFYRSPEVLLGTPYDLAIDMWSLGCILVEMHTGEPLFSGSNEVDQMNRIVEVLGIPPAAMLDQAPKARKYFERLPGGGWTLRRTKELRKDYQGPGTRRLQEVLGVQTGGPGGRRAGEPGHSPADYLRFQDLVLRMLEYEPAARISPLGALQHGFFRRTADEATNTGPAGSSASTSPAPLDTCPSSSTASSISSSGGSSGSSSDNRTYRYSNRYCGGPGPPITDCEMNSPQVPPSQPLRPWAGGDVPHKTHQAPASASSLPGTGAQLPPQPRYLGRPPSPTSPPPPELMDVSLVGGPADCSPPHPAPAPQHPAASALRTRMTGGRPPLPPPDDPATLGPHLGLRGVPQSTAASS

[3] = target: T2, Dual specificity tyrosine-phosphorylation-regulated kinase 1B; experiment: Inhibition of full length recombinant GST-tagged human DYRK1B expressed in baculovirus using KKISGRLSPIMTEQ-NH2 as substrate at 1 uM after 15 mins
Target sequence in this assay (Q9Y463 whole entry, looked up): as the sequence (Q9Y463 whole entry) above

[4] = target: T1, Dual specificity protein kinase CLK1; experiment: Inhibition of recombinant human GST-tagged Clk1 expressed in Escherichia coli at 1 uM using RS repeat substrate peptide after 15 mins in presence of [gamma-32]-ATP
Target sequence in this assay (P49759 whole entry, looked up): as the sequence (P49759 whole entry) above

[5] = target: Dual specificity protein kinase CLK4 (Mus musculus, UniProt O35493); experiment: Inhibition of recombinant GST-tagged mouse CLK4 using GRSRSRSRSRSR as substrate after 30 mins in presence of [gamma-32P]-ATP by scintillation counting method
Sequence of Dual specificity protein kinase CLK4 (O35493 whole entry): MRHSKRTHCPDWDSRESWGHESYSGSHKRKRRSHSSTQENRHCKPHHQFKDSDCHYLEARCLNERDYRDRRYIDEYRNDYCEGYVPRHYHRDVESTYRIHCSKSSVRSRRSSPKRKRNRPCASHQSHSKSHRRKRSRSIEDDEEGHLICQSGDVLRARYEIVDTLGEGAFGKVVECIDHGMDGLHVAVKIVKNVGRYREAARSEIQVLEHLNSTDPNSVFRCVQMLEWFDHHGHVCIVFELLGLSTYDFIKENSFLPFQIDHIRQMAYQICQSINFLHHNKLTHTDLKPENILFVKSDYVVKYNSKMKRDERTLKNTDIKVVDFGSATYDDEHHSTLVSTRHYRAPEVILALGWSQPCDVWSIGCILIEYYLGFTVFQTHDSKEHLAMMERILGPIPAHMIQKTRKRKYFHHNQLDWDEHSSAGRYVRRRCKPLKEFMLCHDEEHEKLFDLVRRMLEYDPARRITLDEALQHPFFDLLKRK

[6] = target: SRSF protein kinase 1 (Homo sapiens) (UniProt Q96SB4); experiment: Inhibition of SRPK1 (unknown origin) at 1 uM
Sequence of SRSF protein kinase 1 (Homo sapiens) (Q96SB4 whole entry): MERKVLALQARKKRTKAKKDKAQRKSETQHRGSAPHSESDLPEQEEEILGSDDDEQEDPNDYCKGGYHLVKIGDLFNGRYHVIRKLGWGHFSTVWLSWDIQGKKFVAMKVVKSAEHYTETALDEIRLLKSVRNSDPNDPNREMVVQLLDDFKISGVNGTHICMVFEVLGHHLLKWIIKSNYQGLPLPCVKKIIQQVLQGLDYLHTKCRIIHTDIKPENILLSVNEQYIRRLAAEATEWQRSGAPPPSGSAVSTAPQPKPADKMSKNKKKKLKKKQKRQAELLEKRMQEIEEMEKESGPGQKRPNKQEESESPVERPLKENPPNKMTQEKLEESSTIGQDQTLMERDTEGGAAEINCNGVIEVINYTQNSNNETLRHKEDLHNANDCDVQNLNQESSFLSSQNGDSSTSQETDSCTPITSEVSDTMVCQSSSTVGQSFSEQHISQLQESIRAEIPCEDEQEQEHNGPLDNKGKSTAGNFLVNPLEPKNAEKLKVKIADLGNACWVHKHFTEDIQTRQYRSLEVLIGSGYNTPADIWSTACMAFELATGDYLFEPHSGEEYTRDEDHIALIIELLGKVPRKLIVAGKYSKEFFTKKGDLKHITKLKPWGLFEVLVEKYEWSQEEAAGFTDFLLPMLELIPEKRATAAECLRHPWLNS
Outline: (§1)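 Tested in a commercial kinase profiling panel at an ATP concentration of 100 μM. Data are the mean of duplicates that differed by less than 7%.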

[7] = target: Myosin light chain kinase 2, skeletal/cardiac muscle (Homo sapiens) (UniProt Q9H1R3); experiment: Inhibition of MLCK2 (unknown origin) at 1 uM after 15 mins; outline: as §1
Sequence of Myosin light chain kinase 2, skeletal/cardiac muscle (Homo sapiens) (Q9H1R3 whole entry): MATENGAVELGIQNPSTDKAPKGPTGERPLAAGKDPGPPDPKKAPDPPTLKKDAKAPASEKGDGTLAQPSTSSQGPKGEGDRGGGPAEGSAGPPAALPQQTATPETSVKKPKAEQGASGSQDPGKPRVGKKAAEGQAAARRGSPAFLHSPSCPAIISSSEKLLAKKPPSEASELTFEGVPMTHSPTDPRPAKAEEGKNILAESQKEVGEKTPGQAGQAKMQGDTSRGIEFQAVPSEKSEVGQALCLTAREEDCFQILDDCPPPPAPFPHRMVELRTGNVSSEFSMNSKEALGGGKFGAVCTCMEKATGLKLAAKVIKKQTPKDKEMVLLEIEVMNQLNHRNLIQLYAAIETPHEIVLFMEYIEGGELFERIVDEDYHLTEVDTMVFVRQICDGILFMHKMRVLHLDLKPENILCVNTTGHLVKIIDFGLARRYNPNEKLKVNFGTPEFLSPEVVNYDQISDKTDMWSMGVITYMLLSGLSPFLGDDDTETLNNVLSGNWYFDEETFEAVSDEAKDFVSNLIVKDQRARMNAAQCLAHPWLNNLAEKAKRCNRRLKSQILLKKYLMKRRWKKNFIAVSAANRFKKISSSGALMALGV

[8] = target: Dual specificity tyrosine-phosphorylation-regulated kinase 3 (Homo sapiens) (UniProt O43781); experiment: Inhibition of DYRK3 (unknown origin) using KKISGRLSPIMTEQ-NH2 as substrate at 1 uM after 15 mins in presence of [gamma-32P]-ATP
Sequence of Dual specificity tyrosine-phosphorylation-regulated kinase 3 (Homo sapiens) (O43781 whole entry): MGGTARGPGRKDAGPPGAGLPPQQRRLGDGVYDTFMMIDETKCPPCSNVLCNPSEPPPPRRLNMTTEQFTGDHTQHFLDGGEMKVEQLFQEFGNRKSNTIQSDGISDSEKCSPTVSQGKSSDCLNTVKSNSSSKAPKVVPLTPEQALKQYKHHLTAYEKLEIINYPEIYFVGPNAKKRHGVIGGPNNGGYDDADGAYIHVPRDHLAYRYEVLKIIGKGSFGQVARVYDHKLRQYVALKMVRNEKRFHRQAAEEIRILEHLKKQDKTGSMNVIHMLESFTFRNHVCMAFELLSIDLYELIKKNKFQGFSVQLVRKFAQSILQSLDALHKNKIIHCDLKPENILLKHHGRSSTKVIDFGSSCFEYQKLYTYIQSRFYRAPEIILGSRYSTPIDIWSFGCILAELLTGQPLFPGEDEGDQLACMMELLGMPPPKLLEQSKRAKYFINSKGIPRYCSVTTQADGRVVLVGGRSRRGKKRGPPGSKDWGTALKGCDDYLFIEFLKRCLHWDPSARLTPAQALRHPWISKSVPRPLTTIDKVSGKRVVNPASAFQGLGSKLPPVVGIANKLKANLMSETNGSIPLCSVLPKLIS

Homo sapiens = species on record: Homo sapiens; experiment: Inhibition of recombinant human casein kinase 2 using RRREDEESDDEE as substrate at 1 uM after 30 mins in presence of [gamma-32P]-ATP by scintillation counting method
T-24 [9] = experiment: Cytotoxicity against human T24 cells assessed as growth inhibition after 5 days by MTT assay; assay type: functional; conditions: T-24, 120 h
Outline: (§2)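 They were seeded at 5000 cells per well onto compound or DMSO (0.2% final). Plates were kept 5 days at 37 °C in 5% CO2 with no medium change, then read by MTT.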

MDA-MB-231 [10] = experiment: Cytotoxicity against human MDA-MB-231 cells assessed as growth inhibition after 5 days by MTT assay; assay type: functional; conditions: MDA-MB-231, 120 h; outline: as §2
HepG2 = experiment: Cytotoxicity against human HepG2 cells assessed as growth inhibition after 5 days by MTT assay; assay type: functional; conditions: HepG2, 120 h; outline: as §2
T47D = experiment: Cytotoxicity against human T47D cells assessed as growth inhibition after 5 days by MTT assay; assay type: functional; conditions: 120 h; outline: as §2
[11] = target: T3, Dual specificity protein kinase CLK1/CLK4 (Homo sapiens, UniProt Q9HAZ1+P49759); experiment: Inhibition of CLK1/4 in human T24 cells assessed as down regulation of EGFR expression after 3 days by Western blot analysis; assay type: cell-based
Outline: (§3)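 T24 or MDA-MB-231 cells were grown in DMEM to 70% confluency. The medium was replaced with compound diluted in DMEM, and cells were kept 3 days. Total protein was immunoblotted with monoclonal antibodies in 3% BSA/PBS against EGFR, p70S6K α, PARP-1, ERK2, HDAC1, CD44, PCNA and GRP94.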

[12] = target: T3, Dual specificity protein kinase CLK1/CLK4; experiment: Inhibition of CLK1/4 in human T24 cells assessed as down regulation of HDAC1 expression at 1.25 uM after 3 days by Western blot analysis relative to control; assay type: cell-based; outline: as §3
[13] = target: T3, Dual specificity protein kinase CLK1/CLK4; experiment: Inhibition of CLK1/4 in human MDA-MB-231 cells assessed as down regulation of EGFR expression at 20 uM after 3 days by Western blot analysis relative to control; assay type: cell-based; outline: as §3
[14] = target: T3, Dual specificity protein kinase CLK1/CLK4; experiment: Inhibition of CLK1/4 in human MDA-MB-231 cells assessed as down regulation of EGFR expression at 10 uM after 3 days by Western blot analysis relative to control; assay type: cell-based; outline: as §3
[15] = target: T3, Dual specificity protein kinase CLK1/CLK4; experiment: Inhibition of CLK1/4 in human MDA-MB-231 cells assessed as down regulation of S6 kinase expression at 20 uM after 3 days by Western blot analysis relative to control; assay type: cell-based; outline: as §3
[16] = target: T3, Dual specificity protein kinase CLK1/CLK4; experiment: Inhibition of CLK1/4 in human MDA-MB-231 cells assessed as down regulation of S6 kinase expression at 10 uM after 3 days by Western blot analysis relative to control; assay type: cell-based; outline: as §3
[17] = target: T3, Dual specificity protein kinase CLK1/CLK4; experiment: Inhibition of CLK1/4 in human MDA-MB-231 cells assessed as down regulation of S6 kinase expression at 2.5 uM after 3 days by Western blot analysis relative to control; assay type: cell-based; outline: as §3
[18] = target: T3, Dual specificity protein kinase CLK1/CLK4; experiment: Inhibition of CLK1/4 in human HepG2 cells assessed as down regulation of S6 kinase expression at 20 uM after 3 days by Western blot analysis relative to control; assay type: cell-based
Outline: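 HepG2 cells were grown in DMEM to 70% confluency, then the medium was replaced with compound diluted in DMEM. After 3 days, total protein was immunoblotted with monoclonal antibodies including HDAC1 and p70S6K.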

T-24 [19] = experiment: Down regulation of PCNA expression in human T24 cells at 1.25 to 10 uM after 3 days by Western blot analysis; assay type: functional, cell-based; outline: as §3
T-24 [20] = experiment: Down regulation of GRP94 expression in human T24 cells at 1.25 to 10 uM after 3 days by Western blot analysis; assay type: functional, cell-based; outline: as §3
MDA-MB-231 [21] = experiment: Down regulation of ERK2 expression in human MDA-MB-231 cells at 2.5 to 20 uM after 3 days by Western blot analysis; assay type: functional, cell-based; outline: as §3
MDA-MB-231 [22] = experiment: Down regulation of CD44 expression in human MDA-MB-231 cells at 2.5 to 20 uM after 3 days by Western blot analysis; assay type: functional, cell-based; outline: as §3
MDA-MB-231 [23] = experiment: Down regulation of GRP94 expression in human MDA-MB-231 cells at 2.5 to 20 uM after 3 days by Western blot analysis; assay type: functional, cell-based; outline: as §3

COc1ccc2sc(C(=O)N(C)Cc3cccc(F)c3)cc2c1
IC50 [1]: 6.9 to 7 nM
IC50 [2]: 206 nM
inhibition [3]: 77%
inhibition [4]: 92%
IC50 [5]: 2.3 nM
inhibition [6]: 2%
inhibition [7]: inactive
inhibition [8]: inactive
inhibition (Homo sapiens): 1.4%
GI50 (T-24 [9]): 600 nM
GI50 (MDA-MB-231 [10]): 9.6 µM
GI50 (HepG2): 2800 nM
GI50 (T47D): 15.3 µM
IC50 [11]: 2.2 µM
inhibition [11]: Dose-dependent effect
inhibition [12]: 13.6%
inhibition [13]: 56.2%
inhibition [14]: 54.1%
inhibition [15]: 41.4%
inhibition [16]: 33.1%
inhibition [17]: 12.1%
inhibition [18]: 44%
Activity (T-24 [19]): inactive
Activity (T-24 [20]): inactive
Activity (MDA-MB-231 [21]): inactive
Activity (MDA-MB-231 [22]): inactive
Activity (MDA-MB-231 [23]): inactive
